Assay: Toxicity liver stage against HepG2, at 10uM
Type: cell-based
Design: test concentration 10 uM, cell line HepG2-A16-CD81EGFP
Conditions: human, HepG2-A16-CD81EGFP cells; read-out: INHIBITION
In short: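 Uninfected HepG2-A16-CD81EGFP cells, 3 × 10^3 per well, 1536-well, plated on prespotted compound at 10 μM final, parasite-free screening media added to match infected plates; puromycin 10 μM positive, DMSO 0.5% negative; run in parallel with 48 h PbLuc assay at 37 °C, 5% CO2; viability by CellTiter-Glo luminescence, normalized to controls.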

Row | SMILES | cytotoxicity at 10 µM [%]
1 | CCOC(=O)CCn1cnc2onc(-c3cc(OC)ccc3Cl)c2c1=O | -19
2 | COCc1cc(CC2(NC3CCN(C)CC3)COC2)no1 | -4.12
3 | O=C1N(Cc2ccccn2)C[C@H]2CN(C3CCC3)CCN12 | -4.81
4 | CC(C)Cc1cc(CC2(NCc3ccco3)COC2)no1 | 6.25
5 | CN(C)C(=O)c1cc(-c2ccncc2)[nH]n1 | 0.676
6 | CCOC(=O)N1[C@@H](c2ccco2)[C@@H](C(=O)O)C[C@]12CCCCNC2=O | -2.98
7 | O=C1CN(C(=O)c2ccc(Cl)cc2)CC(O)CN1Cc1cccs1 (configuration not stated) | 0.331
8 | COCCNC(=O)Cn1cc(OCc2ccccc2)c(=O)cc1CO | -7.44
9 | O=C1CC(c2ccc(C(=O)O)cc2)c2cnn(Cc3ccco3)c2N1 (configuration not stated) | -0.869
10 | Cn1cccc1C(O)CNC(=O)COc1ccc(Cl)cc1Cl (configuration not stated) | -1.23
11 | COc1ccc(-n2nnc(C(N)=O)n2)cc1 | 8.13
12 | COc1ccccc1C(O)Cn1cc(C(=O)NCC2CC2)nn1 (configuration not stated) | -2.62
13 | CC(C)NC(=O)N1CCC2(CC1)NC(=O)[C@H]1CN(C(=O)N(C)C)C[C@H]12 | -1.66
14 | Cc1nc(CN2C(=O)C[C@@H]3[C@@H]2CCN3Cc2cnn(C)c2)cs1 | 2.44
15 | Cc1ccc(N2CC[C@@H]3CN(Cc4c[nH]cn4)C[C@@H]3C2)nn1 | 7.43
16 | Cc1noc(C2CCC3(CCN(C(=O)c4ccnnc4)CC3)O2)n1 (configuration not stated) | 6.69
17 | COCc1ncn2c1CN(C(=O)Nc1cccc(OC)c1)CC2 | 12.7
18 | O=C(c1ccco1)N1CCOCC2(C1)CN(c1ccoc1)C(=O)CO2 (configuration not stated) | -6.04
19 | COCCN1CCO[C@H]2[C@H](OCc3cccc(C)n3)CC[C@@H]21 | -1.01
20 | CC(C)c1noc(-c2ccnc(-n3cnc(C(=O)O)c3)c2)n1 | 0.715
21 | Cc1ccc(-n2c(O)cc(C)c(C#N)c2=O)c(C)c1 | 7.75
22 | COCCNC(=O)CCc1c(C)nn(-c2nc(C)c(C)c(=O)[nH]2)c1C | 11.1
23 | CN(C)S(=O)(=O)N1CCC(Oc2ccccn2)CC1 | 13.6

Row | SMILES | cytotoxicity at 10 µM [%]
24 | O=C(c1ccccn1)N1Cc2nccn2CC(COc2cccnc2)C1 (configuration not stated) | -9.52
25 | Cn1cccc1C(=O)N1CCN(CC2CC2)c2ncccc2C1 | -21.9
26 | CN(C)C(=O)COCc1cncc2c1CCN(Cc1nccn1C)C2 | -7.61
27 | CC1CCCN(C(=O)c2cc(-c3ccco3)cs2)C1 (configuration not stated) | 7
28 | NCc1n[nH]c(-c2cccc(F)c2)n1 | -167
29 | Cc1ccc2cnn(CCC(=O)Nc3c(C)nn(C)c3C)c2c1 | -13.4
30 | CNc1cc(CCNS(=O)(=O)c2ccccc2)nc(-c2ccccn2)n1 | 5.13
31 | O=C(CCN1CCc2ccccc21)N1C[C@@H](O)[C@H](N2CCOCC2)C1 | 1.23
32 | Cc1c[nH]c(C2COCCN2S(=O)(=O)c2cn[nH]c2)n1 (configuration not stated) | -22.8
33 | CS(=O)(=O)NC[C@]1(O)CCN(C(=O)Cc2cccs2)C[C@H]1O | -17.9
34 | Cc1cc(C)nc(C2CCN(C(=O)c3c(C)noc3C)C2)n1 (configuration not stated) | -4.34
35 | Cc1cc(N(C)C)nc(C2(C)CCCN2C(=O)c2cncnc2C)n1 (configuration not stated) | -11.3
36 | CN(C)c1nc2ncc(Cl)cc2cc1C#N | 9.54
37 | CC(Cc1ccccc1F)C(=O)Nc1ccc(OCCC(N)=O)cc1 (configuration not stated) | -5.56
38 | CS(=O)(=O)CCN1CCN(c2ccc(Cl)cn2)CC1 | 4.13
39 | CC(c1ccc(F)cc1F)N1CCN(CCC(=O)NC(N)=O)CC1 (configuration not stated) | -8.58
40 | COCCN1CCN(CC(=O)NC2(C#N)CCCC2)CC1 | 3.5
41 | Cc1cccc2nc(CN3CCCC(Cn4ccnn4)C3)cc(=O)n12 (configuration not stated) | 3.23
42 | Cc1nn(C)c2ncc(NC(=O)N3CCCCCC3)cc12 | 4.87
43 | O=C(c1cc2c(s1)CCC2)N1CCN(c2cnccn2)CC1 | 1.5
44 | O=C(C1COCCO1)N1CCN(CC(F)(F)F)c2ccccc21 (configuration not stated) | 7.36
45 | CCC(C)(C)NC(=O)c1ccc(NC(=O)NCc2cc(C)on2)cc1 | -1.84
46 | CCS(=O)(=O)NCC(=O)NC(c1cc(C)sc1C)C(C)C (configuration not stated) | 3.77

Row | SMILES | cytotoxicity at 10 µM [%]
47 | O=C(CN1CCS(=O)(=O)CC1)NC1CCCCc2ccccc21 (configuration not stated) | 7.28
48 | CC(=O)NCCNC(=O)c1cc(Br)c2c(c1)OCCO2 | -1.54
49 | NC(=O)C1CCCN1Cc1cccc(NC(=O)c2cccs2)c1 (configuration not stated) | -12.7
50 | CCN(CC)CCNC(=O)c1cnc(-c2ccccc2)nc1 | 12.4
51 | CN(Cc1ccc(N2CCOCC2)cc1)Cc1noc(C(C)(C)C)n1 | 14
52 | Cc1cnn(CCNCC(O)c2ccc3c(c2)OCCO3)c1 (configuration not stated) | 3.31
53 | Cc1c(C(C)NC(=O)C2CCCC2)cnn1C (configuration not stated) | -10.9
54 | COc1ccc(CC(=O)NC2(C#N)CCOCC2)c(Cl)c1 | -6.48
55 | COc1ccc(CNC(=O)c2ccc(Cl)cc2F)cc1C(=O)O | -1.62
56 | O=C(CN1CCCC1Cn1cncn1)Nc1nncs1 (configuration not stated) | 5.05
57 | Cc1cc(C)n(CC2CN(Cc3cccc(C#N)c3)CCO2)n1 (configuration not stated) | -3.46
58 | CCc1nnc2n1CC(CNCc1nc(C)c(C)o1)CC2 (configuration not stated) | -16
59 | CCOc1ncccc1CNS(=O)(=O)N1CCOCC1 | -10.2
60 | Cc1ccc(C(=O)NCC2COCCO2)c(=O)[nH]1 (configuration not stated) | 10.9
61 | CCC1CN(CC(=O)NC(C)C)CCO1 (configuration not stated) | 2.16
62 | CNC(=O)c1ccc(NC(=O)NC(C)c2cc(C)oc2C)c(C)c1 (configuration not stated) | -10.6
63 | CS(=O)(=O)N1CCOC2(CCCC2)C1 | -4.7
64 | Cc1nc(-c2ccccc2C)n(CC(=O)NC(C)C)n1 | 7.47
65 | Cc1cc(C#N)ccc1S(=O)(=O)NCc1cnc(N(C)C)n1C | -2.64
66 | Cc1nc(CNC(=O)CCN2CCN(c3ccccn3)CC2)oc1C | -4.97
67 | COCC(O)CN(C)c1ccnc2cc(F)ccc12 (configuration not stated) | -2.63
68 | CC(O)CN1CCC(CN(C)CC(=O)NC2CCOCC2)CC1 (configuration not stated) | -3.33
69 | CCCn1nnnc1COc1ccc(C(=O)OC)cc1OC | -1.9

Row | SMILES | cytotoxicity at 10 µM [%]
70 | CC(=O)NCCCNCc1cc(F)ccc1Br | -0.595
71 | O=C(NCc1cc[nH]n1)NCC(c1ccccc1Cl)N1CCCC1 (configuration not stated) | 14.7
72 | O=C(NCc1ccccc1CN1CCC(O)CC1)Nc1cccnc1 | -8.8
73 | CC(C)COC(C)C(=O)N1CCN(S(C)(=O)=O)CC1 (configuration not stated) | -5.38
74 | CCc1noc(C(C)N(C)CC(=O)Nc2c(C)cccc2C)n1 (configuration not stated) | 2.14
75 | CCc1nc(CN2CCCN(c3nc4ccccc4o3)CC2)no1 | -22.5
76 | Cc1nc(NC(=O)CNC(=O)c2c(F)cccc2Cl)n[nH]1 | -10.2
77 | CCOc1ncccc1NC(=O)c1sccc1C | -16.1
78 | CCS(=O)(=O)N1CC[C@H]2O[C@H](c3nnc(C)o3)CC[C@H]21 | -75.6
79 | CCc1nc(C)sc1C(=O)N1CCN(c2ncccc2C)CC1 | 1.39
80 | Cc1cc(N(C)Cc2c(C)noc2C)n2nc(C)c(C)c2n1 | 5.44
81 | Cc1cccc(CN(Cc2ccccc2)Cc2nccs2)n1 | 12.4
82 | CCc1[nH]c2c(CNC(=O)C3CCC(=O)NC3)cc(C)cc2c1C (configuration not stated) | -3.79
83 | Cc1ccc2occ(CN3CCN(c4ncccn4)CC3)c(=O)c2c1 | -2.46
84 | CNc1cc(-c2ccc(COCCN)cc2)c2cc[nH]c2n1 | 5.89
85 | CCC(O)CNc1nccc(-c2ccc(C)nc2C)n1 (configuration not stated) | -2.92
86 | CCCN1CC2(CCN(C)CC2)CC1C(=O)NCCn1cc(C)cn1 (configuration not stated) | -22.9
87 | COc1ccc(Cl)cc1CN(C)C(=O)CN1C(=O)CCC1C (configuration not stated) | 0.277
88 | CN(C(=O)CCc1ccncc1)C1CCCN(CCc2ccccc2)C1 (configuration not stated) | -13.5
89 | O=C(c1cccc(-c2ccc(F)cc2)c1)N1CCC2(CC1)[C@H](O)C[C@@H]2O | 2.37
90 | O=C(O)c1cc(-c2ccncc2)cc(S(=O)(=O)N2CCCCCC2)c1 | 2.05
91 | Cc1oc(C)c(C(=O)NCc2cccnc2)c1C | 5.19
92 | Cc1nc(C2CCCN2C(=O)CCCn2cncn2)no1 (configuration not stated) | 6.62

Row | SMILES | cytotoxicity at 10 µM [%]
93 | CN(C(=O)c1ccc(-n2ncc(C#N)c2N)cc1)C1CCCC1 | -5.1
94 | CN(Cc1ccccn1)CC1CCCN1c1cccnn1 (configuration not stated) | 2.43
95 | COc1ccc(CC(=O)N2CCCCC2Cn2cccn2)cc1 (configuration not stated) | -11.3
96 | CCn1cnnc1CNC(=O)N1CCCCCC1 | -7.36
97 | COCc1nc(CN2CCOC(CN(C)c3cccnn3)C2)cs1 (configuration not stated) | 1.55
98 | CC(=O)Nc1nc(C(=O)NC(C)c2cccnc2)cs1 (configuration not stated) | -4.21
99 | CC(C)c1noc(C(C)N2CCN(Cc3cccc(C#N)c3)CC2)n1 (configuration not stated) | -14.3
100 | COc1ncccc1C(=O)N1CCN(C(=O)Cc2ccccn2)CC1 | 0.722
101 | COc1c(CNCc2ccnc(N3CCCC3)c2)c(C)nn1C | 4.31
102 | O=C(Cn1cccn1)NCC1(c2ccccc2)CC1 | 3.13
103 | O=C(Nc1cc(F)ccc1OCC1CCCO1)c1ccc(O)nc1 (configuration not stated) | -2.91
104 | Cn1ccc(C(=O)N2CCCC(n3cncn3)C2)cc1=O (configuration not stated) | -2.43
105 | Cn1cccc1C(=O)N1CCC2(CC1)COC(COc1ccccn1)C2 (configuration not stated) | 1.48
106 | Cn1cc(C(=O)N[C@H]2CN(Cc3nccs3)[C@@H]3CCCO[C@H]23)cn1 | 0.893
107 | c1cnc(N2CCOC3(COCCN(Cc4cc[nH]n4)C3)C2)nc1 (configuration not stated) | 11.8
108 | CC1c2ncc(Cn3cncn3)n2CCN1CC1CCOCC1 (configuration not stated) | 2.84
109 | O=C1[C@@H]2CCN(C3CCOCC3)C[C@@H]2OCCN1Cc1cccnc1 | -80
110 | Cc1nc(Cn2c3c(ccc2=O)CCN(CC2CC2)CC3)cs1 | 1.63
111 | c1cncc(CN2CC[C@@H]3[C@@H]2CCN3Cc2ccc3c(c2)OCO3)c1 | -3.04
112 | CC(=O)Nc1ccc(CN2C[C@@H]3CC[C@H]2CN(c2ncccn2)C3)cc1 | -0.0298

From ChEMBL document CHEMBL4513216, “Probing the Open Global Health Chemical Diversity Library for Multistage-Active Starting Points for Next-Generation Antimalarials” (ACS Infect Dis, 2020)
